Assay outcomes as filed in PubChem.
This is a sample that favours compounds with a hit; in the whole collection about 2.9% have one here.
UBC13 polyUb – human UBC13 polyubiquitination inhibition; UBC13 polyubiquitin chain formation, TR-FRET; 0.47% of 330,000 active; inhibition, % at 20 µM; P61088; in the data active = inhibition above about 45%, passing the limit was not always enough; inconclusive = no clear call, values can overlap the other calls
Target sequence (P61088 whole entry, looked up): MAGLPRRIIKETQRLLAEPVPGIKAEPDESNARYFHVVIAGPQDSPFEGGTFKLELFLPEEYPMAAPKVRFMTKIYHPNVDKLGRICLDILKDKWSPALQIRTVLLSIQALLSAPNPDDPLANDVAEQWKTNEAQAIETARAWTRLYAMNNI
MEKK3 PB1 HTS – MEKK3-MEK5 PB1 interaction, increase or decrease. Q99759. bead-based flow cytometry, Alexa488-MEK5 binding to MEKK3; actives lie on both sides; 0 = blocked by unlabeled MEK5, 100 = vehicle. binding response (% of control), % at 10 µM. 1.4% of 290,000 active;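 active = binding response more than 3 SD above or below the average of its plate-row segment, actives on both sides; inconclusive = wells at one plate position flagged as instrument error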;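 note: Alexa488 bead fluorescence after subtracting the streptavidin-only scavenger bead signal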
MEKK2wt PB1 HTS – raises or lowers MEK5 binding to wildtype human MEKK2 PB1 domain | Q9Y2U5 | bead flow cytometry, Alexa488-MEK5 binding to MEKK2 WT; actives lie on both sides | binding response (% of control), % at 10 µM | 1.1% of 290,000 active | AID 1531; in the data active = binding response below about 67% or above about 130%; inconclusive = no clear call, values can overlap the other calls; inactive = in between
MEKK2 mut-MEK5 – signal of MEK5 binding to mutant human MEKK2 PB1 domain. bead flow cytometry, Alexa488-MEK5 binding to MEKK2 mutant. percent response, % at 10 µM. 0.35% of 290,000 active; in the data active = percent response above about 24%, passing the limit was not always enough
Apaf-1 inh – inhibitors of human Apaf-1 apoptosome | O14727 | reconstituted apoptosome caspase-3 activity, DEVD-Rh110 fluorescence | inhibition, % at 20 µM | 0.71% of 330,000 active | AID 489030; active = inhibition of at least 40% at 20 µM
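Material: cell-free apoptosome with Apaf-1, procaspase-3 and caspase-9; Buffer or medium: Hepes pH 7.5 with detergent and BSA; Reagent: cytochrome c trigger plus (Z-DEVD)2-Rh110 caspase-3 substrate; Times: compound with Apaf-1, dATP, procaspase-3 30 min, then 50 min reaction, room temperature; Technique: Rh110 fluorescence intensity.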
MEKK2wt confirm – raises or lowers MEK5 binding to wildtype human MEKK2, retest | AID 1892 | 2.4% of 5,900 active | binding response (% of control), % at 10 µM | bead flow cytometry, Alexa488-MEK5 binding to MEKK2 WT; actives lie on both sides | shares compounds with MEKK3 PB1 HTS; in the data active = binding response below about 16% or above about 210%; inactive = in between
MEKK2mut confirm – signal of MEK5 binding to mutant human MEKK2, retest | AID 1893 | 2% of 5,900 active | percent response, % at 10 µM | bead flow cytometry, Alexa488-MEK5 binding to MEKK2 mutant | shares compounds with MEKK3 PB1 HTS; in the data active = percent response mostly above about 71%, no sharp cut-off; inactive = mostly below about 38%;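 note: higher means compound restores mutant binding toward wildtype level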
MEKK3-MEK5 inh – confirmation of inhibitors of MEK5 binding to human MEKK3 | bead flow cytometry, Alexa488-MEK5 binding to MEKK3; hits give low values | 1.8% of 5,900 active | AID 1894 | shares compounds with MEKK3 PB1 HTS | binding response (% of control), % at 10 µM;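 active = binding response below 72% of control, or above a set upper limit, though filed actives all read lower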;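 note: lower values mean stronger disruption of MEK5 binding to MEKK3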
Casp3 counter – caspase-3 inhibition (UBC13 counter-screen) | Recombinant caspase-3, Caspase-Glo 3/7 luminescence, 60 min | AID 488856 | inhibition, % at 20 µM | 4% of 1,400 active | shares compounds with UBC13 polyUb;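 active = mean inhibition across replicates above about 26%, limit read from the data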
Target sequence (P42574 whole entry, looked up): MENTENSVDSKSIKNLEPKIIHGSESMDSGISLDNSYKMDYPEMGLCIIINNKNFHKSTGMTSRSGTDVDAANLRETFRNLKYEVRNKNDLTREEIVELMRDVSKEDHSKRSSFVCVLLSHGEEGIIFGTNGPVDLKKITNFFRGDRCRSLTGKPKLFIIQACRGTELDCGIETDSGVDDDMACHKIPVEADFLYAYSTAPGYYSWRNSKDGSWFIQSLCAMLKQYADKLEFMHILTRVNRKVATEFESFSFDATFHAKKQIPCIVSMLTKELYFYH
UBC13 conf – confirmation of human UBC13 polyubiquitin inhibitors; 68% of 1,400 active; inhibition, % at 10 µM; UBC13 polyubiquitination, TR-FRET, biochemical; shares compounds with UBC13 polyUb; in the data active = inhibition above about 45%; inconclusive = no clear call, values can overlap the other calls
Of the large screens only hits and unclear results are named; the others gave an inactive call (follow-up assays come after a bar, where shown); [ ] = dose if it differs, or a comment.

C#CCOCCOCCOCCNc1nc(N2CCN(C(=O)[C@H](Cc3ccc(O)cc3)n3cc([C@@H](N)C(C)CC)nn3)CC2)nc(N2CCN(C(=O)[C@H](Cc3cc4ccccc4[nH]3)n3cc([C@@H](N)C(C)CC)nn3)CC2)n1 (some centres undefined)	UBC13 polyUb 77.0, MEKK2wt PB1 HTS 208.0, MEKK2 mut-MEK5 59.0 | MEKK2wt confirm inactive | MEKK2mut confirm inactive | MEKK3-MEK5 inh inactive | Casp3 counter inactive | UBC13 conf 66.1
O=[N+]([O-])c1ccc(N2CCN(S(=O)(=O)c3ccccc3)CC2)c2cccnc12	none
COc1ccc(F)c(CN2CCC(n3nccc3NC(=O)C3CCOC3)CC2)c1 (centres undefined)	none
CCOc1ccccc1NC(=O)NCc1cccnc1	MEKK3 PB1 HTS 43.0[inhibitor] | MEKK2wt confirm inactive | MEKK2mut confirm inactive | MEKK3-MEK5 inh inactive
C#CCOCCOCCOCCNc1nc(N2CCN(C(=O)[C@H](Cc3cc4ccccc4[nH]3)n3cc([C@@H](N)C(C)CC)nn3)CC2)nc(N2CCN(C(=O)[C@H](Cc3cc4ccccc4[nH]3)n3cc([C@@H](N)Cc4ccc(O)cc4)nn3)CC2)n1 (some centres undefined)	UBC13 polyUb 124.4, MEKK2wt PB1 HTS 313.0, MEKK2 mut-MEK5 162.0, Apaf-1 inh 60.4 | MEKK2wt confirm 266.0 | MEKK2mut confirm 104.0 | MEKK3-MEK5 inh inactive | Casp3 counter inactive | UBC13 conf 118.9
COc1ccccc1N1CCN(C(=O)c2cc3cc(F)ccc3[nH]2)CC1	none
C#CC1CCCCC1NC(=O)Nc1cnccc1C(F)(F)F (centres undefined)	none
CN(C)CCCn1c(SCC(=O)Nc2nc(-c3cccc(Br)c3)cs2)nc2ccccc2c1=O	UBC13 polyUb 116, MEKK3 PB1 HTS 128, MEKK2wt PB1 HTS 265, MEKK2 mut-MEK5 55 | MEKK2wt confirm 272 | MEKK2mut confirm 166 | MEKK3-MEK5 inh inactive | Casp3 counter inactive | UBC13 conf 134
CC1CCCN(CCCNC(=O)C2CCCN(c3ncnc4c3nc3n4CCCCC3)C2)C1 (centres undefined)	none
NC1=NC[C@H](Cc2ccc(O)cc2)N1CCc1cccc2ccccc12	UBC13 polyUb 61.2, MEKK2wt PB1 HTS 152.0, MEKK2 mut-MEK5 50.0 | MEKK2wt confirm inactive | MEKK2mut confirm inactive | MEKK3-MEK5 inh inactive | Casp3 counter inactive | UBC13 conf 50.1
O=C(Nc1ccccc1O)c1ccc(NC(=O)C2CC2)cc1	none
O=C(NCC1CCCCC1)C1(CC2CC(c3cccc(Br)c3)=NO2)CCNCC1 (centres undefined)	UBC13 polyUb 50.6, MEKK2wt PB1 HTS 145.0 | MEKK2wt confirm inactive | MEKK2mut confirm inactive | MEKK3-MEK5 inh inactive | Casp3 counter inactive | UBC13 conf 52.3
CCCCCc1cc(=O)oc2c(C(CCN3CCCCC3)c3cc(OC)c(OC)c(OC)c3)c(OC)cc(OC)c12 (centres undefined)	UBC13 polyUb 81.3, MEKK2wt PB1 HTS 147.0 | MEKK2wt confirm inactive | MEKK2mut confirm inactive | MEKK3-MEK5 inh inactive | Casp3 counter inactive | UBC13 conf 46.0
CCCCOc1ccc(/C=C/C2=CC(C)(C)NC(=S)N2)cc1OCC	none
CCN1CCN(S(=O)(=O)CC2(C)C3CCC2(C)C(=O)C3Br)CC1 (centres undefined)	none
CC(Sc1ccccc1)C(=O)NN=C1CCN(C)CC1 (centres undefined)	none
O=C(NCCCN1CCCC1)c1ccc(Cn2c(=S)[nH]c3ccc(Br)cc3c2=O)cc1	UBC13 polyUb 48, MEKK2wt PB1 HTS 144 | MEKK2wt confirm inactive | MEKK2mut confirm inactive | MEKK3-MEK5 inh inactive | Casp3 counter inactive | UBC13 conf inconclusive
CCN(CC)S(=O)(=O)c1ccc(C)c(NC(=O)Cn2cnc3cc([N+](=O)[O-])ccc3c2=O)c1	MEKK3 PB1 HTS 69[inhibitor] | MEKK2wt confirm inactive | MEKK2mut confirm inactive | MEKK3-MEK5 inh inactive
COc1cccc2c1NC(C(=O)O)C1CC=CC21 (centres undefined)	UBC13 polyUb 45.2, MEKK2wt PB1 HTS 29.0[inhibitor] | MEKK2wt confirm inactive | MEKK2mut confirm inactive | MEKK3-MEK5 inh inactive | Casp3 counter inactive | UBC13 conf 47.4
CCOc1ccc(C2NC(=O)NC(C)=C2[N+](=O)[O-])cc1OC (centres undefined)	none
CCCCN1CCc2c1nc1ccc(Br)cc1c2N	UBC13 polyUb 55.2, MEKK2wt PB1 HTS 147.0 | MEKK2wt confirm inactive | MEKK2mut confirm inactive | MEKK3-MEK5 inh inactive | Casp3 counter inactive | UBC13 conf inconclusive
O=C(Nc1ccc(Cl)c(C(F)(F)F)c1)NC1CC2CCCC(C1)N2Cc1ccccc1 (centres undefined)	UBC13 polyUb 46.2, MEKK2wt PB1 HTS 215.0 | MEKK2wt confirm inactive | MEKK2mut confirm inactive | MEKK3-MEK5 inh inactive | Casp3 counter inactive | UBC13 conf 62.9
COc1ccccc1OCC(=O)NCC1CCCN(Cc2cnn(C)c2C)C1 (centres undefined)	none
Cc1cc(C)c2nc(NCCCNC(=S)NCCCN(C)C)c(C#N)cc2c1	UBC13 polyUb 50, MEKK2wt PB1 HTS 164 | MEKK2wt confirm inactive | MEKK2mut confirm inactive | MEKK3-MEK5 inh inactive | Casp3 counter inactive | UBC13 conf inactive
Cc1ccc(-c2nnc(SCC(=O)N(CC(C)C)c3c(N)n(Cc4ccccc4)c(=O)[nH]c3=O)n2N)cc1	none
N#CCCSCc1ccc2oc(C(=O)O)cc2c1	MEKK3 PB1 HTS 2.0[inhibitor], MEKK2wt PB1 HTS 0.0[inhibitor] | MEKK2wt confirm inactive | MEKK2mut confirm inactive | MEKK3-MEK5 inh inactive
